Experimental data as given in PMC3223964 (ACS chemical neuroscience, 2011).
Several values for one entry are separate records, joined by “and”; a condition that tells them apart may be missing. Equal values may be shown once.

Key:
[1] = test system: 68 GPCRs, ion channels and transporters; test: Ricerca Lead Profiling Screen; type: binding; conditions: 10 μM
Kir2.1 = target: T1, Kir2.1 (Homo sapiens, UniProt P63252); test: Tl+ flux assay, Kir2.1; type: cell-based
T1 sequence (P63252 1-427): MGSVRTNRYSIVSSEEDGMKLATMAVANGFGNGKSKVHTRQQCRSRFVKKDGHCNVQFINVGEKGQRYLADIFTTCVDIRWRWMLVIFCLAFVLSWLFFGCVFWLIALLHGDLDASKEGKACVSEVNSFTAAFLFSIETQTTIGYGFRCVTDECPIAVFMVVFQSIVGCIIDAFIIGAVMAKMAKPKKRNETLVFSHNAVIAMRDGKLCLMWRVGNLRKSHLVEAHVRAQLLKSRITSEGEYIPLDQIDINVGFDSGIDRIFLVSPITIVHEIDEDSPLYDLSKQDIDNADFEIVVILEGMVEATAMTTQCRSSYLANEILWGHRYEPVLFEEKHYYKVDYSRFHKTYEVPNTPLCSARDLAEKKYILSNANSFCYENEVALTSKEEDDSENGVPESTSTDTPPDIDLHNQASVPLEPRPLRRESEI

CYP2C9 = CYP2C9 (Homo sapiens, UniProt P11712); test: CYP450 inhibition, CYP2C9; type: in vitro ADME
Sequence of CYP2C9 (P11712 whole entry): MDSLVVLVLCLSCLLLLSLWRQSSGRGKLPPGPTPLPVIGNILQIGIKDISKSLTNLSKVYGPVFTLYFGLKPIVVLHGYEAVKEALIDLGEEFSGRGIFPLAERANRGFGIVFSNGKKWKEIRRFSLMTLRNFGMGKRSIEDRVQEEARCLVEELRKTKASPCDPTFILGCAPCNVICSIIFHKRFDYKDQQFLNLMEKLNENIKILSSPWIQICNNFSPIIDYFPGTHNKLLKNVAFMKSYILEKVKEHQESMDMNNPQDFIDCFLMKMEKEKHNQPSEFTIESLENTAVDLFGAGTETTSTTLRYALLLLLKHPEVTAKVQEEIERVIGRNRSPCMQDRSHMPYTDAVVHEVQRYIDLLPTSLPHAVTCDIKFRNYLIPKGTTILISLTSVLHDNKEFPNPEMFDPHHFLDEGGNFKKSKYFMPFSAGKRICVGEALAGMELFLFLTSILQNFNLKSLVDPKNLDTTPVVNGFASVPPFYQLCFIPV

KCNQ3 = KCNQ3 (Homo sapiens, UniProt O43525); test: Tl+ flux assay, KCNQ3; type: cell-based
KCNQ4 [2] = target: T2, KCNQ4 (Homo sapiens, UniProt P56696); test: IonWorks automated electrophysiology, KCNQ4; type: cell-based; conditions: versus KCNQ2, IonWorks
KCNQ1 [3] = target: T3, KCNQ1 (Homo sapiens, UniProt P51787); test: Tl+ flux assay, KCNQ1; type: cell-based
CYP2D6 = CYP2D6 (Homo sapiens, UniProt P10635); test: CYP450 inhibition, CYP2D6; type: in vitro ADME
Sequence of CYP2D6 (P10635 whole entry): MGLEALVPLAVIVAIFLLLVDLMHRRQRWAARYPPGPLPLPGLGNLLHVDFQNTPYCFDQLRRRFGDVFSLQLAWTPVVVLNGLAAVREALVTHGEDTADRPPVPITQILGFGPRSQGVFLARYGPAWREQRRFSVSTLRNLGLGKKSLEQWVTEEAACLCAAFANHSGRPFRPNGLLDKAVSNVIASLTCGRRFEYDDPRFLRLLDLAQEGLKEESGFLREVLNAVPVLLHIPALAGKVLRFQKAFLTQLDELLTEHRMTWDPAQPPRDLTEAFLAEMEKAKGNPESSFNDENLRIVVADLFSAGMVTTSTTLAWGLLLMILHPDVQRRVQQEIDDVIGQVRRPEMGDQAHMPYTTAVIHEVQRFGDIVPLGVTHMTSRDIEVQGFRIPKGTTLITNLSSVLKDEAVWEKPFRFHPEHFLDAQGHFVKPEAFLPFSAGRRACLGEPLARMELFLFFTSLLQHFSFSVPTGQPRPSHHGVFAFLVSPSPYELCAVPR

KCNQ2/KCNQ3 = KCNQ2/KCNQ3 (Homo sapiens, UniProt O43525+O43526); test: IonWorks automated electrophysiology, KCNQ2/KCNQ3; type: cell-based
Outline: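 KCNQ2/KCNQ3-expressing cells on IonWorks population patch clamp, perforated with 50 μg/mL amphotericin B, extracellular pH 7.4 and internal pH 7.2. The KCNQ2 voltage protocol was used: a 2000 ms depolarizing step, with steady-state current read at step end before and 3 min after compound. Wells needed >100 pA current and >30 MΩ seal. Dosing was 8 points, 3-fold from 30 μM, in quadruplicate.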

CYP1A2 = target: T4, CYP1A2 (Homo sapiens, UniProt P05177); test: CYP450 inhibition, CYP1A2; type: in vitro ADME
T4 sequence (P05177 1-516): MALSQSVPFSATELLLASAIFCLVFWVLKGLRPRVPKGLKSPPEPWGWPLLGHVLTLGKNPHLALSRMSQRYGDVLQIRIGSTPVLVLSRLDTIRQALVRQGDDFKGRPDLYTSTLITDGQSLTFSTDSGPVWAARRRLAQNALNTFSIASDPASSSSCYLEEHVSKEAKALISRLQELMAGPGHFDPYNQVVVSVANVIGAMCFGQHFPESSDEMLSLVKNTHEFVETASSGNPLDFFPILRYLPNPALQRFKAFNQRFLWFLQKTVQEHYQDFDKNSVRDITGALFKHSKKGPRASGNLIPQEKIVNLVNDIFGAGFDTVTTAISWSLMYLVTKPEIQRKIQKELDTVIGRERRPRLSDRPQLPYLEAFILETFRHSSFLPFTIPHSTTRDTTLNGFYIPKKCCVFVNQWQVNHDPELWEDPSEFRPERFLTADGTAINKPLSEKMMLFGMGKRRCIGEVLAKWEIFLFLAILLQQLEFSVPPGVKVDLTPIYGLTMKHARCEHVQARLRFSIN

[4] = Snapshot in vivo PK study, plasma and brain levels after IP administration; conditions: 10 mg/kg
hERG = hERG (Homo sapiens, UniProt Q12809); test: IonWorks automated electrophysiology, hERG; type: cell-based
Sequence of hERG (Q12809 whole entry): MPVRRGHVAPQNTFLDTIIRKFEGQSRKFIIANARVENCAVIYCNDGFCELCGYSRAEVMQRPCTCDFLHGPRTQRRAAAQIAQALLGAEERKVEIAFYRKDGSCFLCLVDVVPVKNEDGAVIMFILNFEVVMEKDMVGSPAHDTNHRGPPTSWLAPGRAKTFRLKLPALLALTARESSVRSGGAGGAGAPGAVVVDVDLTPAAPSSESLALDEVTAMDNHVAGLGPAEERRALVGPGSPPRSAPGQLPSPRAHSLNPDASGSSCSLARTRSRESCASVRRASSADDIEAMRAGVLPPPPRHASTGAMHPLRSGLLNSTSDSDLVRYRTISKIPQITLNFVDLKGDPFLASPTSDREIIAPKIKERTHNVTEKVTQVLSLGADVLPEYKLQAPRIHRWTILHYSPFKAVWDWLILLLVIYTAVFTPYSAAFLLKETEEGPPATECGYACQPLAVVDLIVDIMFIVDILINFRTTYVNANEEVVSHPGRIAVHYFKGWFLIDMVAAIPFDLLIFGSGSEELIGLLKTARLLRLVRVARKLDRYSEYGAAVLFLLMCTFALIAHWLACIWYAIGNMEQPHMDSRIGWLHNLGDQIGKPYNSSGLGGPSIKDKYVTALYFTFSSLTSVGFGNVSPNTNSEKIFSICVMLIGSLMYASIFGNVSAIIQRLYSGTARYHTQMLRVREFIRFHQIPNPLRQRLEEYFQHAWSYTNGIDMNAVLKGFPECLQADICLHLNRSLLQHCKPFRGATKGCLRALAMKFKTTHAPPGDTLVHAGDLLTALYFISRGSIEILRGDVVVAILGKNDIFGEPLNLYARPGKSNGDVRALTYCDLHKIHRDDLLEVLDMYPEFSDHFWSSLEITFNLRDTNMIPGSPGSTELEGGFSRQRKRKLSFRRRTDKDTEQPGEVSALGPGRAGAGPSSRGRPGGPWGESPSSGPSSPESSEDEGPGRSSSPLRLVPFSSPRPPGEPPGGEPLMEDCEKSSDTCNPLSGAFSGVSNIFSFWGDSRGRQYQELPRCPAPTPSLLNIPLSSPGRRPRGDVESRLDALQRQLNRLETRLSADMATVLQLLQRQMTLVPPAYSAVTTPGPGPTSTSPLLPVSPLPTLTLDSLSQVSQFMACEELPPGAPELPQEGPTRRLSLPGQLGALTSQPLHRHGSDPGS

CYP3A4 = CYP3A4 (Homo sapiens, UniProt P08684); test: CYP450 inhibition, CYP3A4; type: in vitro ADME
Sequence of CYP3A4 (P08684 whole entry): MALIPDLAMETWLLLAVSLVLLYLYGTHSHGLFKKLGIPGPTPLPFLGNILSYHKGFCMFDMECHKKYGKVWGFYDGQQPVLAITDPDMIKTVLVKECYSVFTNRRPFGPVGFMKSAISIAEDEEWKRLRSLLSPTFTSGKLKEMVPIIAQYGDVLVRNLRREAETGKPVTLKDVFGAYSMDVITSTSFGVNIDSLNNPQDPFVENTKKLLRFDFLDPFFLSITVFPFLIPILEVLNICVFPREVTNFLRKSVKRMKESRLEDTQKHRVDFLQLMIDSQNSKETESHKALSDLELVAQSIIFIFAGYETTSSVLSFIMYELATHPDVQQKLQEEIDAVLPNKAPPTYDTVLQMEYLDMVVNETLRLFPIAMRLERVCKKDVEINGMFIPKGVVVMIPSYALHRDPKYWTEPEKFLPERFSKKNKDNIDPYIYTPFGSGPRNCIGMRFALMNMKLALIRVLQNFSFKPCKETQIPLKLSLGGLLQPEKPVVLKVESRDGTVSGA

KCNQ5 = KCNQ5 (Homo sapiens, UniProt Q9NR82); test: Tl+ flux assay, KCNQ5; type: cell-based
KCNQ1/KCNE1 [5] = target: T5, KCNQ1/KCNE1 (Homo sapiens, UniProt P51787); test: Tl+ flux assay, KCNQ1/E1; type: cell-based
KCNQ2 channels [6] = target: T6, KCNQ2 channels (Homo sapiens, UniProt O43526); test: Thallium-based fluorescence; type: cell-based; conditions: 10-point CRC
Outline: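 Thallium influx read with FluxOR dye. Cells were plated at 6500/well on poly-D-lysine, cultured overnight at 37 °C and 5% CO2, and dye-loaded 90 min at room temperature in the dark. Assay buffer was HBSS with 5.8 mM K+, with 20 min compound preincubation. Stimulus brought final K+ to 15.8 mM and Tl+ to 5 mM. Reading was at 1 Hz for 10 s baseline plus 110 s; ΔF/F0 over 120 s was normalized to activator and buffer controls.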

KCNQ2 channels [7] = target: T6, KCNQ2 channels; test: IonWorks automated electrophysiology; type: cell-based; conditions: IW EC50, KCNQ2 (enhancement of KCNQ2 currents), -10 mV step potential
Outline: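 Perforated-patch population clamp (IonWorks Quattro) on CHO cells stably expressing KCNQ2. Cells were freshly detached and seeded at 7000 cells/well in HEPES/glucose saline at pH 7.4, then perforated with 50 μg/mL amphotericin B in KCl/K-gluconate internal solution at pH 7.2. Steady-state current at the end of a 2000 ms depolarizing step was read before and after 3 min compound, as % change per well. Dosing was 8 points, 3-fold from 30 μM, in quadruplicate. Conductance was current divided by driving force; ΔV1/2 came from the same cells.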

KCNQ4 [8] = target: T2, KCNQ4; test: Tl+ flux assay, KCNQ4; type: cell-based; conditions: versus KCNQ2, Tl+ flux assay
KCNQ1/KCNE1 [9] = target: T5, KCNQ1/KCNE1; test: IonWorks automated electrophysiology, KCNQ1/KCNE1; type: cell-based
Outline: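 KCNQ1/KCNE1 cells in IonWorks perforated patch (50 μg/mL amphotericin B) at pH 7.4 extracellular. The protocol was a 3000 ms depolarizing step to +40 mV, then a 500 ms hyperpolarizing step. Steady-state current at +40 mV was read before and after 3 min compound exposure. Concentration-response was 8 points, 3-fold from 30 μM, in quadruplicate; sampling was 0.625 kHz.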

KCNQ1 [10] = target: T3, KCNQ1; test: IonWorks automated electrophysiology, KCNQ1; type: cell-based
Outline: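 KCNQ1 cells in IonWorks perforated-patch mode (50 μg/mL amphotericin B), with extracellular saline at pH 7.4. Cells were depolarized to +40 mV from the holding potential, and current was measured during the +40 mV step before and 3 min after compound. No liquid junction correction was applied; sampling was 0.625 kHz. EC50 came from 8-point, 3-fold dilutions from 30 μM, in quadruplicate.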

Cc1cc(C)c(NC(=O)C2CC3CCC2C3)c(C)c1 (stereo not drawn) [compound 1, N-Mesitylbicyclo[2.2.1]heptane-2-carboxamide]
inhibition of radio ligand binding, panel of 68 GPCRs, ion channels and transporters [1]: ≤ 50%
EC50 (Kir2.1): > 10 µM
Fold selectivity (Tl+), Kir2.1 (Kir2.1; versus KCNQ2, Tl+ flux assay): >27 fold
IC50 (CYP2C9): > 30 µM
EC50 (KCNQ3): > 30 µM
Fold selectivity (Tl+), KCNQ3 (KCNQ3; versus KCNQ2, Tl+ flux assay): >80 fold
Fold selectivity (IW), KCNQ4 (KCNQ4 [2]): 1.4 fold
EC50 (KCNQ1 [3]): > 30 µM
selectivity ratio at 20 min (KCNQ1 [3]): > 80
IC50 (CYP2D6): > 30 µM
EC50 (KCNQ2/KCNQ3): 0.37 µM
Fold selectivity (IW), KCNQ2/3 (KCNQ2/KCNQ3; versus KCNQ2, IonWorks): 1 fold
IC50 (CYP1A2): > 30 µM
concentration at 1 h ([4]; brain): 476 nM
concentration at 1 h ([4]; plasma): 1260 nM
EC50 (hERG): > 10 µM
selectivity ratio (hERG; human): > 28
IC50 (CYP3A4): > 30 µM
EC50 (KCNQ5): > 30 µM
Fold selectivity (Tl+), KCNQ5 (KCNQ5; versus KCNQ2, Tl+ flux assay): >80 fold
EC50 (KCNQ1/KCNE1 [5]): > 30 µM
selectivity ratio at 20 min (KCNQ1/KCNE1 [5]): > 80
maximal increase in Tl+ influx, KCNQ2 (KCNQ2 channels [6]): 56%
EC50 (KCNQ2 channels [6]; Tl+ EC50, KCNQ2, fluorescent Tl+ influx assay): 0.359 µM and 0.36 µM
EC50 (KCNQ2 channels [7]): 0.23 µM
Fold selectivity (Tl+), KCNQ4 (KCNQ4 [8]): 6.7 fold
EC50 (KCNQ1/KCNE1 [9]): > 30 µM
selectivity ratio at 3 min (KCNQ1/KCNE1 [9]; pH 7.4): > 80
EC50 (KCNQ1 [10]): > 30 µM
selectivity ratio at 3 min (KCNQ1 [10]; pH 7.4): > 80
